Measured values reported in paper PMC9720105 (Redox Biology, 2022).

Columns and labels:
[1] = system: NQO1, TALDO1, and GCLM mRNA in BEAS-2B cells; assay: Quantitative RT-PCR of antioxidant genes in BEAS-2B cells; type: cell-based, human; settings: 0.13 μM, 48 h
Procedure, shortened: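 BEAS-2B cells were treated with 0.13 μM test compound for 48 h. RNA was extracted, reverse transcribed (SuperScript IV) and quantified by SYBR Green qPCR. Expression was normalized to 18S by the delta-delta-Ct method. Three independent experiments, each in technical triplicate; mean and S.D.; unpaired t-test.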

[2] = system: HepG2 ARE-luciferase reporter cells; assay: ARE-luciferase activity assay; type: cell-based; settings: 48 h, 14: maximum at 1 μM
BEAS-2B cells = assay: Flow cytometric detection of cell viability after tBHP; type: cell-based, human; settings: 50 μM tBHP
Procedure, shortened: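 BEAS-2B cells (LHC-9 with pen/strep) were seeded at 1.2 × 10⁴ cells/well overnight, pre-treated with test compound for 24 h, then given 50 μM tBHP for 24 h. Harvested cells were stained with 1 μg/mL propidium iodide. Gating used FSC-A/SSC-A to exclude debris and FSC-H/FSC-A to exclude doublets. Viability was % PI-negative cells. Three independent assays, single points each; mean and S.D.; unpaired t-test.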

BEAS-2B cells proteome = assay: Label-free quantitative MS proteomics in BEAS-2B cells; type: cell-based, human; settings: 0.13 μM, 48 h, vs DMSO
Procedure, shortened: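 BEAS-2B cells received DMSO or 0.13 μM test compound for 48 h, then were lysed in 5% SDS/50 mM TEAB. 20 μg protein was processed on S-traps (chloroacetamide alkylation), digested with trypsin/Lys-C and cleaned on SDB stage tips. About 100 ng peptide ran on a 48 min C18 gradient, timsTOF DIA-PASEF. Library-free search against human UniProt, 1% precursor FDR, MaxLFQ quantitation. Hits: >1.5-fold versus DMSO, adjusted P <0.01.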

[3] = system: NRF2 downstream targets, NQO1 and HO-1; assay: NQO1 and HO-1 protein levels in HEK293T and HCA7 cell lines; type: cell-based; settings: 48 h
Procedure, shortened: (§1)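 HEK293T, HCA7 and A549 cells were grown in DMEM with 10% FBS and pen/strep; BEAS-2B in LHC-9 with pen/strep; all at 37 °C, 10% CO₂. Cells were exposed to test compound for 48 h, lysed, run on 4–12% SDS-PAGE and transferred to nitrocellulose. Blocking was 5% skim milk for 1 h at RT. Probes were anti-KEAP1, CRBN, NQO1 or HO-1, with HRP anti-β-actin loading control and HRP secondaries. Blots represent 3 independent experiments.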

CRBN = CRBN (Homo sapiens, UniProt Q96SW2); assay: CRBN levels by immunoblotting; type: cell-based; settings: HEK293T, HCA7, BEAS-2B, and A549 cells, 48 h
Sequence of CRBN (Q96SW2 whole entry): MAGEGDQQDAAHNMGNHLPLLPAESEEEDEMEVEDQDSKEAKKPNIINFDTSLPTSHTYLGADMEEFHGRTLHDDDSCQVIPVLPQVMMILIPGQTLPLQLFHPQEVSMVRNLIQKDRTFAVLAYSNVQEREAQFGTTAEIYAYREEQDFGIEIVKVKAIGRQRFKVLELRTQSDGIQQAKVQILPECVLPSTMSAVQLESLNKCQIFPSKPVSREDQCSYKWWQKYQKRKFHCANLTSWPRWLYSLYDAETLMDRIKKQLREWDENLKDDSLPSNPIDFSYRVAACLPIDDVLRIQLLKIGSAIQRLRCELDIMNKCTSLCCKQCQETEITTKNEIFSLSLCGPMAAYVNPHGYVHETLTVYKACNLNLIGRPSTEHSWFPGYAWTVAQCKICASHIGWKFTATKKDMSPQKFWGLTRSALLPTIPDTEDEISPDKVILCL
Procedure, shortened: as §1

[4] = target: KEAP1 (G333C mutation in the KEAP1-Kelch domain) in A549 cells (Homo sapiens, UniProt Q14145, G333C); assay: KEAP1 degradation in A549 cells; type: cell-based; settings: 48 h
Sequence of KEAP1 (G333C mutation in the KEAP1-Kelch domain) in A549 cells (Q14145 whole entry G333C, the tested form may be a part): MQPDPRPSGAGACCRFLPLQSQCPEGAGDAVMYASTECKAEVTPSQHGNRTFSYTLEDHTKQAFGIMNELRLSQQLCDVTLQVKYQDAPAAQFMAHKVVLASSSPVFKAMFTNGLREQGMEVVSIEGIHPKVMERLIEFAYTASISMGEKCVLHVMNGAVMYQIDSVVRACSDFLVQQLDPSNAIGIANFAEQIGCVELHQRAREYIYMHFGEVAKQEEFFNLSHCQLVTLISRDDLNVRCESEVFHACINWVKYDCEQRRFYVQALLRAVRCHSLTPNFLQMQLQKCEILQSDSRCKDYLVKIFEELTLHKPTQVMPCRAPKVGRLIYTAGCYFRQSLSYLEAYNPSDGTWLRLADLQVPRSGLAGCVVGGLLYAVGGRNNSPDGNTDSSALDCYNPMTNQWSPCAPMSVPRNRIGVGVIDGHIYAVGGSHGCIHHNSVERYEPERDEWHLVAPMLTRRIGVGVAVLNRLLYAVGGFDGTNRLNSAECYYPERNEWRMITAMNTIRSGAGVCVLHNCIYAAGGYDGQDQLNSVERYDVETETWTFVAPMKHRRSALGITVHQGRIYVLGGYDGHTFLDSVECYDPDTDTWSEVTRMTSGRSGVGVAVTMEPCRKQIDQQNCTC
Procedure, shortened: as §1

KEAP1 in HEK293T cells = KEAP1 in HEK293T cells (Homo sapiens, UniProt Q14145); assay: KEAP1 degradation in HEK293T cells; type: cell-based
Sequence of KEAP1 in HEK293T cells (Q14145 whole entry, the tested form may be a part): as the sequence (Q14145 whole entry G333C, the tested form may be a part) above, with C333G counted along it

[5] = target: recombinant KEAP1-Kelch domain (Homo sapiens, UniProt Q14145); assay: biochemical; type: binding
Sequence of recombinant KEAP1-Kelch domain (Q14145 312-624): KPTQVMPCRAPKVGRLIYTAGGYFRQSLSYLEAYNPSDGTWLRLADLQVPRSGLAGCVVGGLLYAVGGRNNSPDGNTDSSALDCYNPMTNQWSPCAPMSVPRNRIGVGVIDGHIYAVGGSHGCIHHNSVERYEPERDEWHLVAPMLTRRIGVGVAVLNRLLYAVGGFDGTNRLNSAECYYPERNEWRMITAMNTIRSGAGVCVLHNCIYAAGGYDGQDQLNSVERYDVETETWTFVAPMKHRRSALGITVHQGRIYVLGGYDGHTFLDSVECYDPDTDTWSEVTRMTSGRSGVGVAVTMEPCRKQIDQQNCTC

KEAP1 in BEAS-2B cells = KEAP1 in BEAS-2B cells (Homo sapiens, UniProt Q14145); assay: KEAP1 degradation in BEAS-2B cells; type: cell-based
Sequence of KEAP1 in BEAS-2B cells (Q14145 whole entry): as the sequence (Q14145 whole entry G333C, the tested form may be a part) above, with C333G counted along it

KEAP1 in HCA7 cells = KEAP1 in HCA7 cells (Homo sapiens, UniProt Q14145); assay: KEAP1 degradation in HCA7 cells; type: cell-based; settings: 48 h
Sequence of KEAP1 in HCA7 cells (Q14145 whole entry): as the sequence (Q14145 whole entry G333C, the tested form may be a part) above, with C333G counted along it
Procedure, shortened: as §1

[6] = system: NQO1 and GCLM in BEAS-2B cells; assay: NQO1 and GCLM protein expression in BEAS-2B cells; type: cell-based, human; settings: 48 h, all tested concentrations

COc1cc(C(CC(=O)O)c2ccc(C)c(CN3C[C@@H](C)Oc4ccccc4S3(=O)=O)c2)cc2nnn(C)c12 (stereo partly drawn) [Compound 2, 3-(7-Methoxy-1-methyl-1H-benzo[d][1,2,3]triazol-5-yl)-3-(4-methyl-3-(((R)-4-methyl-1,1-dioxido-3,4-dihydro-2H-benzo[b][1,4,5]oxathiazepin-2-yl)methyl)phenyl)propanoic acid]
mRNA induction of GCLM [1]: 2 fold | mRNA induction of NQO1 [1]: 4 fold | mRNA induction of TALDO1 [1]: 2 fold | induction of luciferase signal compared to the DMSO control group [2]: 5- to 6 fold | rescue of cell viability from tBHP, comparison of 14 and 2 (BEAS-2B cells; between 500 and 16 nM): equal potent | ABHD4 abundance (proteomics) (BEAS-2B cells proteome): not upregulated | abundance of KEAP1 (proteomics) (BEAS-2B cells proteome): did not affect KEAP1 expression

Cc1ccc(C(CC(=O)O)c2cc(OCCCCCCCNc3cccc4c3C(=O)N(C3CCC(=O)NC3=O)C4=O)c3c(c2)nnn3C)cc1CN1C[C@@H](C)Oc2ccccc2S1(=O)=O (stereo partly drawn) [Compound 14, 3-(7-((7-((2-(2,6-Dioxopiperidin-3-yl)-1,3-dioxoisoindolin-4-yl)amino)heptyl)oxy)-1-methyl-1H-benzo[d][1,2,3]triazol-5-yl)-3-(4-methyl-3-(((R)-4-methyl-1,1-dioxido-3,4-dihydro-2H-benzo[b][1,4,5]oxathiazepin-2-yl)methyl)phenyl)propanoic acid]
HO-1 protein expression [3]: upregulated | NQO1 protein expression [3]: upregulated | mRNA induction of GCLM [1]: 2 fold | mRNA induction of NQO1 [1]: 4 fold | mRNA induction of TALDO1 [1]: 2 fold | induction of luciferase signal compared to the DMSO control group [2]: 3.5 fold | CRBN levels (CRBN): no change in CRBN levels | rescue of cell viability from tBHP, comparison of 14 and 2 (BEAS-2B cells; between 500 and 16 nM): equal potent | rescue of cell viability from tBHP, comparison of 14 and 2 (BEAS-2B cells; concentrations lower than 16 nM): less effective | KEAP1 degradation [4]: did not degrade KEAP1 | KEAP1 degradation / expression (KEAP1 in HEK293T cells; HEK293T cells, 48 h): robust degradation of KEAP1 | KEAP1 degradation at longer time points (KEAP1 in HEK293T cells; HEK293T cells, 48 h and 72 h, comparison of 8 and 14): degraded KEAP1 more efficiently at 48 and 72 h compared to 8 | hook effect observed at concentrations higher than (KEAP1 in HEK293T cells; HEK293T cells, dose titration 0.01–8 μM, 24 h): higher than 1 μM | Dmax at 1 µM (KEAP1 in HEK293T cells; HEK-293T, read-out: maximum degradation (Dmax)): 94% | IC50 [5]: 46 nM | Dmax at 0.0625 µM (KEAP1 in BEAS-2B cells): 90% | ABHD4 abundance (proteomics) (BEAS-2B cells proteome): significantly upregulated | ZFP91 abundance (proteomics) (BEAS-2B cells proteome): Off-target degradation of ZFP91 | abundance of KEAP1 (proteomics) (BEAS-2B cells proteome): significantly reduced the abundance of KEAP1 | abundance of other Kelch domain proteins KBTBD4, KLHDC2, and KLHL11 (proteomics) (BEAS-2B cells proteome): not impacted | KEAP1 degradation / expression (KEAP1 in HCA7 cells): robust degradation of KEAP1 | increased expression of NQO1 and GCLM, compared with KEAP1 inhibitor 2 [6]: equipotent
